Data as given in ChEMBL document CHEMBL2429814 (J Med Chem, 2013).

What was measured:
[1] = molecular target: Metabotropic glutamate receptor 5 (Rattus norvegicus) (UniProt P31424); experiment: Positive allosteric modulation of mGluR5 in rat cortical neurons at 1 uM relative to DHPG
[2] = molecular target: T1, Metabotropic glutamate receptor 5 (Homo sapiens, UniProt P41594); experiment: Positive allosteric modulation of human mGluR5
[3] = molecular target: T2, Metabotropic glutamate receptor 5 (Rattus norvegicus, UniProt P31424); experiment: Positive allosteric modulation of rat mGluR5
T2 sequence (P31424 whole entry): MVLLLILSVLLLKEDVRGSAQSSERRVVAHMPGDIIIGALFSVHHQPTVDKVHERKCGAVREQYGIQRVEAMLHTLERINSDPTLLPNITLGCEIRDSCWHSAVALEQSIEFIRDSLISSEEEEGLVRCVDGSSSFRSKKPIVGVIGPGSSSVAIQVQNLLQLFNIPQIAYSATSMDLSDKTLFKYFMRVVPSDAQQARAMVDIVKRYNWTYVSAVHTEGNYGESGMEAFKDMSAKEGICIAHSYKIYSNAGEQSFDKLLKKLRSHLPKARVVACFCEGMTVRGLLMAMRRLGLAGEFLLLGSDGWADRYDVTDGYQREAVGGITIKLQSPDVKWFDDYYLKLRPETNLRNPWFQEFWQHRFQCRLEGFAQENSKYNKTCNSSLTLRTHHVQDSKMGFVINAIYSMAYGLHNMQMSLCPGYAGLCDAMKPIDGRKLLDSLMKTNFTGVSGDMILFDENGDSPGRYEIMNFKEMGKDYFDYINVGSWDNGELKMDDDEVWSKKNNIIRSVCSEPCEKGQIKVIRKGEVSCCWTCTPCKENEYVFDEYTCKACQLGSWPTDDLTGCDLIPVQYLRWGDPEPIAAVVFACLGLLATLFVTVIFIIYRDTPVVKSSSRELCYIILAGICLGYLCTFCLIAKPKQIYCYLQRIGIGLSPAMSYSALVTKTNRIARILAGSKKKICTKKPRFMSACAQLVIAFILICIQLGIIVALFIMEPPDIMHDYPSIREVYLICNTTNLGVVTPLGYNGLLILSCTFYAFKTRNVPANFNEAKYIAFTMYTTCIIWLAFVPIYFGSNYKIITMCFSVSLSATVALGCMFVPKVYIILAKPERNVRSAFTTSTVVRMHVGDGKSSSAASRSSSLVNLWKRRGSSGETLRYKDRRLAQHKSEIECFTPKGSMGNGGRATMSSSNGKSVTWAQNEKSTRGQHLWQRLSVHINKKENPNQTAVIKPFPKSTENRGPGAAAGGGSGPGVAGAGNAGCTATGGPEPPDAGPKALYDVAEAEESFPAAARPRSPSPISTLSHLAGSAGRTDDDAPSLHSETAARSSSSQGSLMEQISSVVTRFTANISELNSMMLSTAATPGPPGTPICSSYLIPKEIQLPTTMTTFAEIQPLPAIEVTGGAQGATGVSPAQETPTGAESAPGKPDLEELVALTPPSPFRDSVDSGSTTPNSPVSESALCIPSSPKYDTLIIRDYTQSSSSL

[4] = molecular target: Metabotropic glutamate receptor 5 (Rattus norvegicus) (UniProt P31424); experiment: Positive allosteric modulation of mGluR5 in rat cortical neurons at 3 uM relative to DHPG
[5] = molecular target: Metabotropic glutamate receptor 5 (Rattus norvegicus) (UniProt P31424); experiment: Potentiation of rat mGluR5 receptor stably expressed in HEK293 cells assessed as fold shift in glutamate concentration response curve at 10 uM relative to control; assay type: cell-based
Summary of the method: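 HEK293 cells stably expressing rat mGlu5 were loaded with Fluo-4AM. Compound at 10 µM, or vehicle, was added, and a glutamate concentration-response curve followed 140 s later. The fold leftward shift of the glutamate curve was read from calcium fluorescence. Values are means of three independent experiments in triplicate.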

[6] = molecular target: Metabotropic glutamate receptor 5 (Rattus norvegicus) (UniProt P31424); experiment: Positive allosteric modulation of rat mGluR5 stably expressed in HEK293 cells assessed as increase in intracellular calcium level by Fluo-4AM dye-based fluorescence assay relative to glutamate; assay type: functional, cell-based
[7] = molecular target: T2, Metabotropic glutamate receptor 5; experiment: Positive allosteric modulation of rat mGluR5 stably expressed in HEK293 cells assessed as increase in intracellular calcium level by Fluo-4AM dye-based fluorescence assay; assay type: functional, cell-based; conditions: read-out: EC50
Summary of the method: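 HEK293 cells stably expressing rat mGlu5 (low receptor density line), 15,000 cells/well, grown overnight at 37°C/5% CO2. Loaded with Fluo-4AM for 50 min at 37°C in HBSS with 20 mM HEPES, 2.5 mM probenecid, pH 7.4. Triple add: compound, then EC20 glutamate 140 s later, then EC80 glutamate 60 s later. Calcium fluorescence read over time. Values are means of ≥3 independent experiments run in duplicate or triplicate.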

[8] = Plasma protein binding in human; assay type: ADME, cell-free; conditions: read-out: PPB
Summary of the method: (§1)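 Fraction unbound measured by equilibrium dialysis in human or rat plasma.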

[9] = Fraction unbound in rat plasma by equilibrium dialysis method; assay type: ADME, cell-free
Summary of the method: (§2)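 Plasma protein binding measured by equilibrium dialysis in human or rat plasma; reported as percent unbound.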

[10] = Plasma protein binding in rat; assay type: ADME, cell-free; conditions: read-out: PPB; summary of the method: as §1
[11] = Fraction unbound in human plasma by equilibrium dialysis method; assay type: ADME, cell-free; summary of the method: as §2
[12] = molecular target: T1, Metabotropic glutamate receptor 5; experiment: Positive allosteric modulation of mGluR5 (unknown origin)
[13] = molecular target: T1, Metabotropic glutamate receptor 5; experiment: Positive allosteric modulation of human mGluR5 stably expressed in HEK293 cells assessed as Ca2+ flux by FLIPR assay
[14] = molecular target: T2, Metabotropic glutamate receptor 5; experiment: Positive allosteric modulation of rat mGluR5 stably expressed in HEK293 cells assessed as Ca2+ flux by FLIPR assay; assay type: functional, cell-based

T1 sequence (P41594 whole entry): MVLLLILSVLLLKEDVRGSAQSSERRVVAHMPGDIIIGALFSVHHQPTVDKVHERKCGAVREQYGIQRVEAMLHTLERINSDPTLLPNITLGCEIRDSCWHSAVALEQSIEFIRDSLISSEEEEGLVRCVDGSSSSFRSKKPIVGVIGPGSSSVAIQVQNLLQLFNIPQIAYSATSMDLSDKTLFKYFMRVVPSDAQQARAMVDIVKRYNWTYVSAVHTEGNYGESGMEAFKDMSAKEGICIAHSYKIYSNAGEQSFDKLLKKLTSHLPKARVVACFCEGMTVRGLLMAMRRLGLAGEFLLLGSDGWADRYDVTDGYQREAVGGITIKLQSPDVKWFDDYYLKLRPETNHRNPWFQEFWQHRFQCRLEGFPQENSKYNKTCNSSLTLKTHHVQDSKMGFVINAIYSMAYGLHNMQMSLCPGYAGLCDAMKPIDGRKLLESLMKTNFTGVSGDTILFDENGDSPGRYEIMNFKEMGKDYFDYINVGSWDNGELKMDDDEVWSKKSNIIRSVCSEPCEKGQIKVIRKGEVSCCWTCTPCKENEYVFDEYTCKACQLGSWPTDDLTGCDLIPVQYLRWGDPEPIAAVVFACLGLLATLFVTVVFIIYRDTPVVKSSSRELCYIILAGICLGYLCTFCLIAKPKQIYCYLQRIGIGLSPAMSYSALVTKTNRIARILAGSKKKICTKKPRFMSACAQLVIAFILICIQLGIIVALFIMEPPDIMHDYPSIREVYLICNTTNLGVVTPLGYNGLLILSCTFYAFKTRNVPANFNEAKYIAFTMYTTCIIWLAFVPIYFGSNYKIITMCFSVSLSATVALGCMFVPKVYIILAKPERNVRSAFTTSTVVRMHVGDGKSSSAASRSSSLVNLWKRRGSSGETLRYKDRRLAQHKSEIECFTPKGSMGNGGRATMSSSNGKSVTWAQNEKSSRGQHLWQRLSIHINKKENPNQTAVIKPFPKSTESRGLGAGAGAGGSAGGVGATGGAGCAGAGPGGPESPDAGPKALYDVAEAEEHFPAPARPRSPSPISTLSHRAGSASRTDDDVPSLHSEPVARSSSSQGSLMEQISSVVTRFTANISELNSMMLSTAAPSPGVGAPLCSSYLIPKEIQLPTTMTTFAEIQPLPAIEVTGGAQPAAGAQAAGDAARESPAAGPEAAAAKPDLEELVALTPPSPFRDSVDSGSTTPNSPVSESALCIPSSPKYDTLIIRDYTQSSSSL
Sequence of Metabotropic glutamate receptor 5 (Rattus norvegicus) (P31424 21-1203 limits assumed): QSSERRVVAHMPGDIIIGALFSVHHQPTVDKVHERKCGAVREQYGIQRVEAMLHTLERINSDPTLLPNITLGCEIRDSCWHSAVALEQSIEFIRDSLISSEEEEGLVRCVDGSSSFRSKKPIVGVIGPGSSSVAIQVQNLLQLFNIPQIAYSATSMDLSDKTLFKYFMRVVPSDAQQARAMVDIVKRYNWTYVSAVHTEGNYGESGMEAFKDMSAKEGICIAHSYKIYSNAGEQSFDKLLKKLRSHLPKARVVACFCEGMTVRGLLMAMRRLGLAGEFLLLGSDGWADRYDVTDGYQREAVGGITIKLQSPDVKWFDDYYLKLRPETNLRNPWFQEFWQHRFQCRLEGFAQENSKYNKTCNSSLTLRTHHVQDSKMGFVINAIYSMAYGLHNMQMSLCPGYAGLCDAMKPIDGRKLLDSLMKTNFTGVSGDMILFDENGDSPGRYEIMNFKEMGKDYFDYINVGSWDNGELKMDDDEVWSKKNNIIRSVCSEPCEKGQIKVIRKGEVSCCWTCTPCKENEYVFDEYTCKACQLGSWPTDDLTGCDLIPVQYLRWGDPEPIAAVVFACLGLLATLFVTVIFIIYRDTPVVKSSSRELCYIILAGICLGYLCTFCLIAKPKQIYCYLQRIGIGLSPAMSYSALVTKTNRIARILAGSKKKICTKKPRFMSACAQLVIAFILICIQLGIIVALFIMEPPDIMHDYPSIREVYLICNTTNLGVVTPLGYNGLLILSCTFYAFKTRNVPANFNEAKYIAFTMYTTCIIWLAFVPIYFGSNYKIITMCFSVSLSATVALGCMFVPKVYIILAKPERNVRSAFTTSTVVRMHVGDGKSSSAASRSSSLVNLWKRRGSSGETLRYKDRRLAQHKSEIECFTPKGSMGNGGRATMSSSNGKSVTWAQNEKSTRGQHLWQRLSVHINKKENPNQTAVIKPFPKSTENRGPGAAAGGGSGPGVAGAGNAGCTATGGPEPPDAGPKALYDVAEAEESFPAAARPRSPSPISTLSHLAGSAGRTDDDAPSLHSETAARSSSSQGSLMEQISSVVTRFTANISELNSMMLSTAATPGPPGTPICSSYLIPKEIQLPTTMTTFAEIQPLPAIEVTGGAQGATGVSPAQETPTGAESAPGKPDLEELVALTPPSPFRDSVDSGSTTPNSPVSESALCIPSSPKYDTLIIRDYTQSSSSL

| Structure (SMILES) | EC50 [3] [nM] | fold change (FC) [5] | Efficacy [6] [%] | EC50 [7] [nM] | further results |
| --- | --- | --- | --- | --- | --- |
| CC(C)NC(=O)c1ccc(C#Cc2ccncc2)cn1 | 24 | – | – | – | fold change (FC) [1]: 2; EC50 [2]: 33 nM |
| CC(C)(C)c1nnc2n1CC[C@H](c1nc(-c3ccc(F)cc3)no1)C2 | 42 | – | – | – | EC50 [2]: 52 nM; fold change (FC) [4]: 2.8 |
| O=C(c1ccc(C#Cc2cccc(F)c2)nc1)N1CCC(O)CC1 | 200 | – | – | – | – |
| O=C(NCC1CC1)c1ccc(C#Cc2cccc(F)c2)cn1 | – | 1.6 | 61.4 | 36.7 | – |
| O=C(NC1CCC1)c1ccc(C#Cc2cccc(F)c2)cn1 | 4 | – | – | – | fraction unbound [8]: < 0.01; fraction unbound [9]: < 0.01; fraction unbound [10]: < 0.01; fraction unbound [11]: < 0.01 |
| Fc1cccc(/C=N/N=C/c2cccc(F)c2)c1 | – | – | – | – | EC50 [12]: 2600 nM |
| CC1(CNC(=O)c2ccc(C#Cc3cccc(F)c3)cn2)COC1 | – | 3.3 | 60.4 | 10.7 | – |
| C[C@@H](NC(=O)c1cnc(C#Cc2cccc(F)c2)nc1)C(C)(C)O | – | 4 | 68.7 | 122 | – |
| O=C(c1ccc(F)cc1)N1CCC[C@H](c2nc(-c3ccc(F)cc3)no2)C1 | – | – | – | – | EC50 [13]: 157 nM; EC50 [14]: 55 nM |
